Source: PubChem (The Scripps Research Institute Molecular Screening Center)
This is a sample that favours compounds with a hit; in the whole collection about 1.8% have one here.
HCV core dimer: inhibitors of HCV core protein dimerization, primary screen, biochemical, TR-FRET, high-throughput; 0.33% of 300,000 active; inhibition, % at 5 µM; AID 1899, 2009; TR-FRET GST/Flag-core106 dimerization, 1536-well;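 active = inhibition above the mean of all tested compounds plus 3 SD, set per screening campaign, cut at about 45% in these data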
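Material: GST/Flag-tagged HCV core106 proteins. Incubation: 4 h, 22.5 °C incubation. Read-out basis: inhibition (%) from 671 over 617 nm ratio. Measured by: TR-FRET, excitation 340 nm, emission 617 and 671 nm.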
LEDGF integ inh: blockers of LEDGF/p75-dependent integrase strand transfer – biochemical, TR-FRET, high throughput, primary screen | HIV-1 integrase (with human LEDGF/p75) | TR-FRET IN-LEDGF/p75 DNA integration, Eu/Cy5 | inhibition, % at 3.7 µM | 0.64% of 370,000 active | AID 743269, 2014;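 active = inhibition above the screen-wide mean plus 3 SD, cut at about 13% in these data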;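 also: signal is the Cy5 over europium emission ratio at 671 and 618 nm; 0% = plate median of compound wells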
UHRF1 binding: UHRF1 methylated DNA binding inhibitors, primary screen, counter-screen for MBD2 inhibitor project, biochemical, TR-FRET, human UHRF1, single concentration | E3 ubiquitin-protein ligase UHRF1 (Homo sapiens), Q96T88 | UHRF1 binding to methylated oligo | inhibition, % at 4.4 µM | 0.75% of 370,000 active; in the data active = inhibition above about 21%;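 also: UHRF1 SRA domain binding a hemimethylated CpG hairpin DNA probe; 0% = median of test compound wells and 100% = reference inhibitor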
TDP2 inh: human TDP2 enzyme inhibitors, primary screen, biochemical, epi absorbance, recombinant enzyme; Tyrosyl-DNA phosphodiesterase 2 (Homo sapiens), O95551; T5PNP hydrolysis, p-nitrophenol absorbance 415 nm; inhibition, % at 12.8 µM; 0.34% of 370,000 active;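 active = inhibition above the mean of all tested compounds plus 3 SD, set per campaign, cut at about 25% in these data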;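 also: 0% = DMSO with enzyme and 100% = buffer with substrate but no TDP2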
Target sequence (O95551 whole entry, looked up): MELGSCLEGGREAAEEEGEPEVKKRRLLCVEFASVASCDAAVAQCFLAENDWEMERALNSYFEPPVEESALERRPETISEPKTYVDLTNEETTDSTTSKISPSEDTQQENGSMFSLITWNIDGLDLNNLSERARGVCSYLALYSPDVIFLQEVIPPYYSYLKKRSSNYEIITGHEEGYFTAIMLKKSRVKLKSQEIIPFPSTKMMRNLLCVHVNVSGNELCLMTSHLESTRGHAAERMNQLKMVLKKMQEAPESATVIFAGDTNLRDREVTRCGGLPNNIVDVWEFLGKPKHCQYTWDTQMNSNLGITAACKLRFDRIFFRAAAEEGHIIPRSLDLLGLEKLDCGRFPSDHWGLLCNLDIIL
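Assay system: recombinant human TDP2 / Reagent: T5PNP substrate at 5 mM, a TopII-DNA adduct mimic / Measured by: epi absorbance from released p-nitrophenol / Evaluation: % inhibition relative to enzyme-containing and enzyme-free wells / Control set: enzyme-free and DMSO wells / Replicates: each compound tested once, singlicate / Schedule: enzyme reaction with compound for 2 h at 37 °C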
MBD2 inh: inhibitors of MBD2 binding to methylated DNA, primary screen, biochemical, TR-FRET, DNA-binding domain, human | Methyl-CpG-binding domain protein 2 (Homo sapiens), Q9UBB5 | MBD2 binding to methylated oligonucleotide | inhibition, % at 4.4 µM | 0.31% of 370,000 active; in the data active = inhibition above about 13%
UHRF1 DNA bind: UHRF1 methylated DNA binding inhibitors, counter-screen for MBD2 inhibitor project, biochemical, TR-FRET, human UHRF1; shares compounds with MBD2 inh; UHRF1 binding to methylated oligonucleotide; inhibition, % at 4.4 µM; 25% of 1,000 active; in the data active = inhibition above about 21%;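 also: UHRF1 SRA domain binding a labeled hemimethylated CpG hairpin DNA; 0% = vehicle only and 100% = reference inhibitor with vehicle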
MBD2 confirm: inhibitors of MBD2 binding to methylated DNA, confirmation, biochemical, TR-FRET, DNA-binding domain, human. shares compounds with MBD2 inh. TR-FRET MBD2-DBD binding to methylated oligonucleotide. inhibition, % at 4.4 µM. 26% of 1,000 active. AID 720531, 2013
TDP2 confirm: human TDP2 enzyme inhibitors, retest, confirmation, biochemical, epi absorbance, recombinant enzyme; shares compounds with TDP2 inh; absorbance read-out; inhibition, % at 12.8 µM; 22% of 1,100 active; AID 743263, 2014; in the data active = inhibition above about 25%;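 also: 0% = vehicle with enzyme and 100% = no enzyme buffer only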
IN multimer up: HIV-1 IN multimer formation enhancers, counter-screen for LEDGF/p75 integration inhibitor project, biochemical, TR-FRET; shares compounds with LEDGF integ inh; TR-FRET HIV-1 integrase multimerization; activation, % at 7.7 µM; 17% of 2,000 active; AID 1053131, 2014; in the data active = activation above about 8.9%
TRFRET interf: TR-FRET optical interference artefacts, confirmation, artefact control for LEDGF/p75-dependent integration inhibitor project, biochemical, HIV-1 IN multimerization | shares compounds with LEDGF integ inh | TR-FRET optical interference counterscreen | inhibition, % at 7.7 µM | 2,000 tested, under 10 active | AID 1053135, 2014;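 active = inhibition above the mean over all tested compounds plus 3 SD, which no compound reached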;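 also: 0% = integrase with antibodies and DMSO and 100% = antibodies without integrase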
LEDGF integ conf: inhibitors of HIV-1 IN-LEDGF/p75 DNA integration, confirmation, biochemical, TR-FRET. shares compounds with LEDGF integ inh. TR-FRET LEDGF/p75-dependent HIV-1 integration. inhibition, % at 3.7 µM. 36% of 2,000 active. AID 1053136, 2014
* marks the source's active call; other numbers are inactive results; . = not tested or not shown; ! = not active in a repeat. Rule as the data show it, unless noted: active = inhibition above about 14%; inactive = the rest.

SMILES	HCV core dimer	LEDGF integ inh	UHRF1 binding	TDP2 inh	MBD2 inh	TDP2 confirm	others
CC(C)(C)c1ccc(C(=O)NCCCNC(=O)c2ccco2)cc1	9.3	-0.2	-1.0	27.6*	-1.6	-8.7
CC(C)(C)OC(=O)n1ccc2ccc(-c3ccc4cc[nH]c4c3)cc21	.	-2.3	0.5	4.7	5.0	.
CCN(CC)C(=O)CC[C@H]1CC[C@]2(CCCN(CC3CC3)C2)O1	.	-1.3	1.2	4.6	-3.6	.
O=C(Nc1ccc(F)cc1Cl)C1CCCN1S(=O)(=O)c1cccc2cccnc12 (configuration not stated)	.	-2.6	0.6	0.5	1.1	.
Nc1cc(Cl)ccc1Oc1ccc(Cl)cc1	-0.1	-0.5	-1.5	-3.5	-0.2	.
CCc1nnc(N/N=C/c2ccccc2Cl)n1N	-3.3	45.8*	9.0	60.8*	-3.7	-2.1	IN multimer up=0.3;TRFRET interf=-1.2;LEDGF integ conf=-1.1
O=C1C(N2CCOCC2)=C(n2nnc3ccccc32)C(=O)c2ccccc21	11.4	40.0*	-4.1	50.3*	-14.0	63.6*	IN multimer up=3.1;TRFRET interf=-11.1;LEDGF integ conf=45.0*
CCCOc1ccc(/C=c2\sc3nc(-c4ccco4)nn3c2=O)cc1OCC	10.5	13.5*	30.6*	3.1	30.8*	.	UHRF1 DNA bind=10.1;MBD2 confirm=2.8;IN multimer up=-1.9;TRFRET interf=9.3;LEDGF integ conf=7.7
CC(=O)OCCCNc1cc(SCc2ccco2)c2nonc2c1[N+](=O)[O-]	36.4	66.2*	59.2*	21.5	13.5*	.	UHRF1 DNA bind=4.4;MBD2 confirm=-7.1;IN multimer up=5.1;TRFRET interf=-25.8;LEDGF integ conf=24.2*
COc1cccc(/C=N/Nc2nnc(C)n2N)c1OCc1ccccc1Cl	-5.9	40.7*	3.6	54.0*	-5.0	-4.0	IN multimer up=0.5;TRFRET interf=-2.6;LEDGF integ conf=-3.1
C=C1c2cccc(O)c2C(=O)C2C(=O)[C@]3(O)C(=O)C(C(N)=O)C(=O)[C@@H](N(C)C)[C@@H]3[C@@H](O)[C@H]12 (some centres not stated)	.	86.3*	96.5*	22.8	90.0*	.	UHRF1 DNA bind=11.3;MBD2 confirm=6.8;IN multimer up=36.8*;TRFRET interf=-130.8;LEDGF integ conf=51.7*
O=C(C1CCN(c2cncnc2)CC1)N1CCCC1	.	-1.6	-0.7	9.1	2.5	.
Cc1nnc(N/N=C/c2ccc([N+](=O)[O-])cc2)n1N	-2.8	79.4*	18.6	55.1*	-1.9	0.1	IN multimer up=1.2;TRFRET interf=-4.2;LEDGF integ conf=-2.6
Cc1ccc(OCc2nnc(SCC(=O)c3ccc4ccccc4c3)n2-c2ccc(Cl)cc2)cc1	.	1.2	0.9	7.9	-1.7	.
CCOC(=O)C1CCN(C(=O)C(Cc2ccc3c(c2)OCO3)NC(C)=O)CC1 (configuration not stated)	.	-2.0	-0.6	9.6	3.5	.
COc1ccc(NS(=O)(=O)c2c(C)[nH]c(C)c2C(=O)N2CCCCC2)cc1Cl	2.9	-1.6	2.2	10.9	-4.6	.
O=C1OC(c2ccc(Cl)cc2)=N/C1=C\C=C\c1ccco1	17.6	36.2*	40.4*	12.6	14.1*	.	UHRF1 DNA bind=10.7;MBD2 confirm=-0.2;IN multimer up=-0.8;TRFRET interf=4.0;LEDGF integ conf=-1.4
CC(C1=CCCCC1)c1cnn(C)c1 (configuration not stated)	.	8.7	0.8	-9.3	-6.6	.
COc1ccccc1Cc1c(-c2ccc(OC)c(OC)c2)nc2cc(C)c(Br)c(C)n12	.	18.3*	25.9*	32.6*	18.6*	1.6	UHRF1 DNA bind=-1.2;MBD2 confirm=2.8;IN multimer up=-0.2;TRFRET interf=0.7;LEDGF integ conf=-7.1
CO[C@H]([C@H](C)/C=C/N(C)C=O)[C@@H](C)C(=O)CC[C@H](C)[C@H](O)[C@H](C)[C@H]1OC(=O)/C=C/C(C)=C/C[C@H](O)C[C@@H]2C=CC[C@@H](C[C@H](OC)[C@@H](C)[C@@H](OC)C[C@@H](OC)[C@@H]1C)O2	.	4.4	-1.1	-14.3	-1.3	.
O=C1c2c(O)ccc(O)c2C(=O)c2c(NCCNCCO)ccc(NCCNCCO)c21	-17.8	49.0*	96.4*	5.9	109.9*	.	UHRF1 DNA bind=94.2*;MBD2 confirm=106.1*;IN multimer up=23.9*;TRFRET interf=-84.5;LEDGF integ conf=37.9*!
Cc1ccc(NC(=O)c2cc(-c3ccc(C)c(C)c3O)n[nH]2)cc1C	1.7	-2.0	0.0	7.6	0.1	.
CCc1nnc(N/N=C/c2ccccc2F)n1N	-5.1	58.3*	8.0	66.0*	1.0	3.8	IN multimer up=-0.5;TRFRET interf=1.6;LEDGF integ conf=0.1
COc1ccc(S[C@]2(C(=O)N3CCOCC3)CC(=O)N(C(=O)C3CC3)[C@@H]2c2ccc(OC)cc2)cc1	.	-4.1	-0.3	5.1	-0.6	.
CC(C)N1Cc2nnn(Cc3ccc(F)cc3)c2-c2cc(F)ccc2S1(=O)=O	.	1.4	0.9	-1.6	-2.2	.
C=CCN(CC#Cc1ccccc1)Cc1ccc(OC)cc1	.	1.8	1.7	3.9	3.3	.
Nc1[nH]n2c(=O)cc(-c3ccccc3)nc2c1N=Nc1ccc(S(N)(=O)=O)cc1	-26.6	-0.5	-13.6	6.8	-6.3	.
CCOc1ccc(N(CC(=O)Nc2c(C)n(C)n(-c3ccccc3)c2=O)S(=O)(=O)c2ccc3c(c2)N(C(=O)C2CCC2)CC3)cc1	.	3.0	0.2	3.6	-1.4	.
COc1ccc(NC(=O)CSc2nnc(-c3cc(C)[nH]n3)n2N)cc1OC	-3.9	-2.8	-0.9	29.6*	2.1	-6.6
